F508del corr: CFTR F508del correction in bronchial cells; activity (quench increase), % at 7.58 µM; AID 720511; actives 0.36% (n = 350,000); CFBE cells, YFP halide quenching; stimulated with forskolin plus potentiator P3; % fluorescence drop versus neutral controls;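 active means mean added fluorescence quench of at least 8% versus neutral control, with both replicates also reaching 8%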;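 further: cells transiently co-express mutant CFTR-F508del with the halide-sensitive YFP; corrector assay measuring rescue of mutant channel to the surface after 24 h compound exposure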
HIV Env fusion: blocks HIV Env-driven cell-cell fusion; HeLa-JRFL Env/CEM21 cell fusion, luciferase; inhibition, % at 12.3 µM; actives 1.1% (n = 360,000);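 active means mean replicate inhibition score of at least 50 and every replicate individually at or above 50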
Cneo AK release: Cryptococcus neoformans lysis via adenylate kinase release; lysis activity, % at 15 µM; actives 0.2% (n = 360,000); C. neoformans lysis, adenylate kinase release luminescence, 4 h; normalised: neutral wells 0, clomiphene wells 100; AID 651654;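 active means mean lysis activity across replicates of at least 80%, whatever share of replicates individually reach that level; inactive means mean lysis activity below 80%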
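Signal: Adenylate kinase release luminescence | Assay system: Log-phase Cryptococcus neoformans yeast cells | Input: Cells at 5 × 10^6 per mL | Buffer or medium: Fresh YPD growth medium | Compound: Single dose | Schedule: Static 4 h at 37 °C with compound, 1 h detection | Controls: Clomiphene | Read-out: Luminescence rise reflecting yeast cell lysis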
miR-122 sensor: miR-122 inhibition in Huh7 cells. Huh7 miR-122 Renilla luciferase sensor, 48 h; neutral wells = 0, positive control = 100. activation (reporter increase), % at 12.5 µM. actives 0.3% (n = 340,000);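 active means mean replicate activation score at least 90 and every replicate individually at or above 90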;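 further: higher luciferase means less miR-122 activity so hits act as miR-122 inhibitors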
INS-1E GSIS act: primary screen for activators of insulin secretion dependent on glucose, INS-1E cells, GLuc reporter luminescence; INS-1E GLuc reporter insulin secretion, 2-3 h; activation, % at 16.6 µM; actives 0.61% (n = 370,000);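 active means lowest replicate activation of at least 40%, so every replicate reaches that level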
rRNA inh HTS: selective bacterial rRNA inhibition in E. coli. E. coli WT GFP vs humanized-ribosome RFP mutants, fluorescence, 24 h; stronger effect = lower value; DMSO median 0, no signal -100. GFP signal change (wild-type ribosome), % (test concentration not listed). actives 1.6% (n = 350,000);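 active means significant combined selectivity score with lowered wild-type GFP, culture density cut under 30%, mutant RFP and density less affected; inactive means any of these conditions unmet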
Large screens that a line does not name were inactive; [ ] = another dose, or the depositor's remark. The list is not random: actives were taken first. Their share in the collection is about 3.1%.

CCS(=O)(=O)c1ncc(Cl)c(C(=O)Nc2ccc(S(=O)(=O)N3CCC(C)CC3)cc2)n1	HIV Env fusion 65
C=CCNC(=S)Nc1ccc(Br)cc1F	none (no result: F508del corr, Cneo AK release, miR-122 sensor, INS-1E GSIS act)
C[C@H]1CN(C)C(=O)c2cc(N)ccc2O[C@@H]1CN(C)S(C)(=O)=O	none (no result: F508del corr, HIV Env fusion, Cneo AK release, miR-122 sensor)
COc1ccc(NC(=O)CN2CCN(S(=O)(=O)c3ccc(C(C)C)cc3)CC2)cc1OC	Cneo AK release 130.5 (no result: F508del corr, HIV Env fusion, rRNA inh HTS)
COc1ccc(S(=O)(=O)Nc2ccc3c(c2)C(=O)N([C@H](C)CO)C[C@H](C)[C@H](CN(C)Cc2ccncc2)O3)cc1	none (no result: HIV Env fusion)
O=C(NCc1cccs1)c1cc(-c2ccccc2)nn1CC1CC(c2cccc([N+](=O)[O-])c2)=NO1 (stereo not given)	F508del corr 8.6 (no result: INS-1E GSIS act)
Cc1nn(Cc2ccccc2)c(C)c1NC(=O)c1cc2nc(-c3ccco3)cc(C(F)(F)F)n2n1	none (no result: F508del corr, HIV Env fusion, INS-1E GSIS act, rRNA inh HTS)
COc1ccc2c3c([nH]c2c1)[C@H](CO)N(C(=O)c1ccc(F)cc1)CC31CN(S(=O)(=O)c2cccs2)C1	none (no result: HIV Env fusion, Cneo AK release, miR-122 sensor)
CC(NC(=O)Cc1cccs1)C(c1cccs1)N1CCN(c2ccccc2F)CC1 (stereo not given)	HIV Env fusion 62 (no result: F508del corr, rRNA inh HTS)
O=C1/C(=C\c2ccccc2)CN(C(=O)CCN2CCCCC2)C/C1=C/c1ccccc1	none (no result: Cneo AK release, miR-122 sensor)
COc1ccc(NS(=O)(=O)c2ccc(N3CCOCC3)c(NC(=O)c3ccco3)c2)cc1	none
C[C@@H]1CN([C@@H](C)CO)C(=O)Cc2cc(NC(=O)Nc3ccc(C(F)(F)F)cc3)ccc2O[C@@H]1CN(C)C(=O)Nc1cccc2ccccc12	miR-122 sensor 265[16.7 µM]
COc1ccc(CNC(=O)CN(Cc2ccc(Cl)cc2)S(=O)(=O)c2ccccc2)cc1	HIV Env fusion 59.4 (no result: F508del corr, INS-1E GSIS act, rRNA inh HTS)
Cn1cc(CNC(=O)c2cc(COc3ccc4c(c3)CCCC4)on2)cn1	rRNA inh HTS -32
CC1Cc2ccccc2N1C(=O)c1ccc(N2CCCCC2)c([N+](=O)[O-])c1 (stereo not given)	rRNA inh HTS -30.5 (no result: HIV Env fusion)
O=C(C[C@@H]1C/C=C/CC[C@@H](Cc2ccc(F)cc2)C(=O)O[C@H](c2ccccc2)CNC1=O)NCCO	HIV Env fusion 83
C=CC[C@@H](CC(=O)N[C@@H](CO)Cc1ccccc1)C(=O)N[C@H](COC(=O)[C@@H](CC=C)Cc1ccc(F)cc1)Cc1ccccc1	none (no result: miR-122 sensor)
O=c1oc2ccccc2c(NCc2ccc(Cl)cc2)c1[N+](=O)[O-]	rRNA inh HTS -39
CCN(Cc1nc2cc(Cl)ccc2c(=O)[nH]1)C(=O)c1cc(C2CC2)nn1-c1ccccc1	HIV Env fusion 85.6 (no result: Cneo AK release, miR-122 sensor)
O=P(c1ccccc1)(c1ccccc1)C(c1ccccn1)P(=O)(c1ccccc1)c1ccccc1	HIV Env fusion 66
COc1ccc(Nc2nc(N3CCCC3)nc(N3CCOCC3)n2)cc1	none (no result: miR-122 sensor, INS-1E GSIS act)
COc1ccccc1-c1ccc2c(c1)O[C@H](CN(C)S(=O)(=O)c1ccccc1)[C@H](C)CN([C@H](C)CO)S2(=O)=O	HIV Env fusion 56[16.7 µM]
Clc1nc2c(-c3ccccc3)nnn2c2ccccc12	none (no result: Cneo AK release)
Nc1nonc1C(=O)N1CCCC1	miR-122 sensor 247
COC(=O)c1ccccc1N=Nc1c(C)noc1C	rRNA inh HTS -28 (no result: Cneo AK release, miR-122 sensor)
O=C(CC1CC1)N1CC(=O)N2[C@H](CO)[C@H](c3ccc(C#Cc4ccccc4)cc3)[C@@H]2C1	none (no result: HIV Env fusion, Cneo AK release, miR-122 sensor)
CC(C)CC#Cc1ccc2c(c1)O[C@H](CN(C)S(=O)(=O)c1ccc(F)cc1)[C@H](C)CN([C@@H](C)CO)S2(=O)=O	HIV Env fusion 61[16.7 µM]
O=C(N/N=C/c1ccc(Cl)cc1Cl)c1ccc2nc[nH]c2c1	rRNA inh HTS -18
CC(C)(C)c1cc(C(c2cccnc2)N2CCN(CCO)CC2)cc(C(C)(C)C)c1O (stereo not given)	rRNA inh HTS -30 (no result: HIV Env fusion)
Cc1ccc2c(c1)[C@H]1[C@H](CO2)[C@H](c2ccccc2)[C@]2(C)C(=O)N(Cc3ccc(Cl)cc3)CC(=O)N12	HIV Env fusion 65
COc1ccc(-c2ccc(CCC(=O)O)n2-c2ccccc2O)cc1	none
CS(=O)(=O)Nc1ccc2c(c1)[C@H]1C[C@H](CC(=O)NCc3ccc(-c4ccccc4)cc3)O[C@H](CO)[C@H]1O2	HIV Env fusion 78[16.7 µM]
CCC(C)(C)c1ccc(OCCCC[n+]2cccc(C)c2C)c(C(C)(C)CC)c1	HIV Env fusion 99 (no result: INS-1E GSIS act, rRNA inh HTS)

Bioassay records: PubChem, Broad Institute
